The target of assay [1] is Cyclin-dependent kinase 2 (Homo sapiens) (UniProt P24941). Put plainly: Inhibition of CDK2 Lys2 labeling site harbouring VLHRDLKPQNLLINTEGAIK in human Huh-7 cell lysate at 1 uM by KiNativ Profiling analysis relative to control. The assay is classed as subcellular.
The target of assay [2] is Serine/threonine-protein kinase 10 (Homo sapiens) (UniProt O94804). Put plainly: Inhibition of LOK Lys2 labeling site harbouring IIHRDLKAGNVLMTLEGDIR in human Huh-7 cell lysate at 1 uM by KiNativ Profiling analysis relative to control. It counts as subcellular.
Assay [3] addresses Serine/threonine-protein kinase WNK1 (Homo sapiens) (UniProt Q9H4A3). The assay is described as follows: Inhibition of Wnk1 Lys2 labeling site in human Huh-7 cell lysate at 1 uM by KiNativ Profiling analysis relative to control. It counts as subcellular.
Assay [4] addresses T1, Scaffold protein ILK (Homo sapiens) (UniProt Q13418).
T1 sequence (whole entry): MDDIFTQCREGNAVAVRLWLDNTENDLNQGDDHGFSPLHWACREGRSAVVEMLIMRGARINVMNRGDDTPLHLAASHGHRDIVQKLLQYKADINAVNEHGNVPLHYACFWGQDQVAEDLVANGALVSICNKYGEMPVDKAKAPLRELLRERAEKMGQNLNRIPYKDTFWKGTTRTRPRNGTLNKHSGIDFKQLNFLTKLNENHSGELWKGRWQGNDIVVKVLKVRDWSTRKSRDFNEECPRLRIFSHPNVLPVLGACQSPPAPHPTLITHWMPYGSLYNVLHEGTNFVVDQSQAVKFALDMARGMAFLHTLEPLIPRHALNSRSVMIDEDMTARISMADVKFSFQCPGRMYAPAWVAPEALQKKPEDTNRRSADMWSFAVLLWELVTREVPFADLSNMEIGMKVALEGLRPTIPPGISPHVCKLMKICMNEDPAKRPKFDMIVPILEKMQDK
The assay is described as follows: Inhibition of ILK Lys1 labeling site in human Huh-7 cells at 1 uM by KiNativ Profiling analysis relative to control. It counts as cell-based.

Assay [5] has as its target Microtubule-associated serine/threonine-protein kinase 2 (Homo sapiens) (UniProt Q6P0Q8). Put plainly: Inhibition of MAST2 Lys2 labeling site harbouring DLKPDNLLVTSMGHIK in human Huh-7 cells at 1 uM by KiNativ Profiling analysis relative to control. It counts as cell-based.
Assay [6] addresses Cyclin-dependent kinase 11B (Homo sapiens) (UniProt P21127). The assay is described as follows: Inhibition of CDC2L1 (unknown origin) at 1 uM by Ambit Kinomescan binding assay relative to control.
Assay [7] addresses Cyclin-dependent kinase 13 (Homo sapiens) (UniProt Q14004). The assay is described as follows: Inhibition of CDC2L5 (unknown origin) at 1 uM by Ambit Kinomescan binding assay relative to control.
The subject of assay [8] is Hepatocyte growth factor receptor (Homo sapiens), P08581 [M1250T]. The assay is described as follows: Inhibition of MET M1250T mutant (unknown origin) at 1 uM by Ambit Kinomescan binding assay relative to control.
Assay [9] addresses Ribosomal protein S6 kinase alpha-2 (Homo sapiens) (UniProt Q15349). Put plainly: Inhibition of N-terminal RSK3 kinase domain 1 (unknown origin) at 1 uM by Ambit Kinomescan binding assay relative to control. The gist of the method: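 In vitro ATP-site competition binding assay against a panel of over 420 kinases (KinomeScan), with compound tested at 10 or 1 μM.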
In assay [10] the target is 5'-AMP-activated protein kinase catalytic subunit alpha-2 (Homo sapiens) (UniProt P54646). The assay is described as follows: Inhibition of AMPKa2 Lys2 labeling site in human A-375 cells at 5 uM by KiNativ Profiling analysis relative to control. The assay is classed as cell-based.
The target of assay [11] is Calcium/calmodulin-dependent protein kinase type II subunit delta (Homo sapiens) (UniProt Q13557). The assay is described as follows: Inhibition of CAMK2D (unknown origin) at 10 uM by Ambit Kinomescan binding assay.
In assay [12] the target is Serine/threonine-protein kinase 38-like (Homo sapiens) (UniProt Q9Y2H1). Put plainly: Inhibition of NDR2 (unknown origin) at 10 uM by Ambit Kinomescan binding assay relative to control.
Assay [13] concerns the target AMPK alpha1/alpha2 (Homo sapiens) (UniProt P54646+Q13131). Put plainly: Inhibition of AMPK alpha1/2 K2 labeling site in human Huh-7 cells at 10 uM by KiNativ Profiling analysis relative to control. It counts as cell-based.
For assay [14], the target named is Serine/threonine-protein kinase 16 (Homo sapiens) (UniProt O75716). The assay is described as follows: Inhibition of MPSK1 K2 labeling site in human Huh-7 cells at 10 uM by KiNativ Profiling analysis relative to control. It counts as cell-based.
Assay [15] addresses Serine/threonine-protein kinase WNK4 (Homo sapiens) (UniProt Q96J92). Put plainly: Inhibition of Wnk4 K2 labeling site in human Huh-7 cells at 10 uM by KiNativ Profiling analysis relative to control. The assay is classed as cell-based.
The target of assay [16] is Calcium/calmodulin-dependent protein kinase type II subunit gamma (Homo sapiens) (UniProt Q13555). The assay is described as follows: Inhibition of CaMK2g K1 labeling site in human Huh-7 cells at 1 uM by KiNativ Profiling analysis relative to control. It counts as cell-based.
Assay [17] deals with T2, Dual specificity mitogen-activated protein kinase kinase 6 (Homo sapiens) (UniProt P52564).
T2 sequence (whole entry): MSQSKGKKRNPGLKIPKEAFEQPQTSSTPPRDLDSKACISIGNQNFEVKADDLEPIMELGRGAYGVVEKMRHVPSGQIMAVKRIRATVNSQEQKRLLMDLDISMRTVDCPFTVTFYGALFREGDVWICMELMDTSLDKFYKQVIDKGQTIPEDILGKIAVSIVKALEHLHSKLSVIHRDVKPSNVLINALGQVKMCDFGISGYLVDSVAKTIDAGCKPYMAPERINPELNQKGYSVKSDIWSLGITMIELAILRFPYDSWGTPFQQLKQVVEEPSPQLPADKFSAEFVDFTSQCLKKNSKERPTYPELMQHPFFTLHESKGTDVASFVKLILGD
Put plainly: Inhibition of MAP2K6 K2 labeling site in human Huh-7 cells at 1 uM by KiNativ Profiling analysis relative to control. The assay is classed as cell-based.

For assay [18], the target named is T3, Serine/threonine-protein kinase 3 (Homo sapiens) (UniProt Q13188).
T3 sequence (whole entry): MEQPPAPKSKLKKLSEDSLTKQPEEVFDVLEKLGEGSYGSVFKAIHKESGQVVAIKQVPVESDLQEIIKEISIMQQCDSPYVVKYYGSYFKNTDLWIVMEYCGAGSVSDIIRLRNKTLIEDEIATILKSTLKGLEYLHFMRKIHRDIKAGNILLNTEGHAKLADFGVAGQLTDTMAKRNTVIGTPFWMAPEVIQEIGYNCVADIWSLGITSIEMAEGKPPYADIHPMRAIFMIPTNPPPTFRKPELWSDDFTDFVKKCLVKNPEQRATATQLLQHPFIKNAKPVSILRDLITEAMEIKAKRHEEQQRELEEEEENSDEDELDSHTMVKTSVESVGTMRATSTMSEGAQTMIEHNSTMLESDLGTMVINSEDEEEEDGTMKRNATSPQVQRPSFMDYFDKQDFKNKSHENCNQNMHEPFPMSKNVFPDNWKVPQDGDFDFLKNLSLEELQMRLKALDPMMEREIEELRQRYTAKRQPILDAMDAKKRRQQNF
Put plainly: Inhibition of MST2 K1 labeling site in human Huh-7 cells at 1 uM by KiNativ Profiling analysis relative to control. The assay is classed as cell-based.

Calls of active or inactive are those of the source. The calls are words filed in the database; no cut-off is given here.

5'-AMP-activated protein kinase catalytic subunit alpha-2 (Homo sapiens), sequence (P54646 whole entry, looked up): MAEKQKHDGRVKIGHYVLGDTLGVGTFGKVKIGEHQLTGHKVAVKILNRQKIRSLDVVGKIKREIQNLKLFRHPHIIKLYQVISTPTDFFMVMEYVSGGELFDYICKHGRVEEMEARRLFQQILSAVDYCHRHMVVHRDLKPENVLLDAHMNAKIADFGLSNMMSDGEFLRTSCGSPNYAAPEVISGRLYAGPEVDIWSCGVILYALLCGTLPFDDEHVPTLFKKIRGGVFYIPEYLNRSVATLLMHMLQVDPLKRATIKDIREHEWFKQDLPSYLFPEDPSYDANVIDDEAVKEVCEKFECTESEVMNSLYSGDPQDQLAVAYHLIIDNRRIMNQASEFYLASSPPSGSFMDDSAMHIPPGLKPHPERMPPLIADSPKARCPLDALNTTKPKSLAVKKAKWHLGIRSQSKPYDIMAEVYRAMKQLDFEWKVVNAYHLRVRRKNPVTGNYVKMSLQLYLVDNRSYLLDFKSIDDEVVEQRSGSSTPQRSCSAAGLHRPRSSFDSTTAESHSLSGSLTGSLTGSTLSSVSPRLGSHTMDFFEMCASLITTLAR
AMPK alpha1/alpha2 (Homo sapiens), sequence (P54646 whole entry, looked up): as above
AMPK alpha1/alpha2 (Homo sapiens), sequence (Q13131 whole entry, looked up): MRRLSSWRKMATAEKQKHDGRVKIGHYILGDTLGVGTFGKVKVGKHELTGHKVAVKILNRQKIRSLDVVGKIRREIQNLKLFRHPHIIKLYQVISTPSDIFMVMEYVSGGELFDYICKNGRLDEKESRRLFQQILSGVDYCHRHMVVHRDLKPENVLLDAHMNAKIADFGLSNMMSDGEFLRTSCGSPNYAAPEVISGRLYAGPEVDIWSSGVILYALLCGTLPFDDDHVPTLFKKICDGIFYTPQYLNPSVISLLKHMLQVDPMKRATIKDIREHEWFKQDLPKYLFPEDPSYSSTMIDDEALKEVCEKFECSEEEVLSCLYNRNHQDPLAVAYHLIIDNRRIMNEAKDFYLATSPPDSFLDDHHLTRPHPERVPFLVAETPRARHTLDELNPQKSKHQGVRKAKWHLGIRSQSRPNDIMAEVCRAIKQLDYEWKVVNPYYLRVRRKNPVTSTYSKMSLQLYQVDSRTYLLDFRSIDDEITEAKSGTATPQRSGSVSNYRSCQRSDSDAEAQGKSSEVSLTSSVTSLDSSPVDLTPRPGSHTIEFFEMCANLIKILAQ
Serine/threonine-protein kinase 16 (Homo sapiens), sequence (O75716 whole entry): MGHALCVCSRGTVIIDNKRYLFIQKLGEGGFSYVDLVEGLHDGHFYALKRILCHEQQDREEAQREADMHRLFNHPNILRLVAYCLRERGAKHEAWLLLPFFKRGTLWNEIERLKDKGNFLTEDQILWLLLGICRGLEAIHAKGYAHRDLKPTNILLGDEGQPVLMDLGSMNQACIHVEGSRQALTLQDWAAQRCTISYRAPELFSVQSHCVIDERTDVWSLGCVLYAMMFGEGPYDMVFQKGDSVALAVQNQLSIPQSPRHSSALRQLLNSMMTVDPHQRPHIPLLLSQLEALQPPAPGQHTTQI
Microtubule-associated serine/threonine-protein kinase 2 (Homo sapiens), sequence (Q6P0Q8 whole entry): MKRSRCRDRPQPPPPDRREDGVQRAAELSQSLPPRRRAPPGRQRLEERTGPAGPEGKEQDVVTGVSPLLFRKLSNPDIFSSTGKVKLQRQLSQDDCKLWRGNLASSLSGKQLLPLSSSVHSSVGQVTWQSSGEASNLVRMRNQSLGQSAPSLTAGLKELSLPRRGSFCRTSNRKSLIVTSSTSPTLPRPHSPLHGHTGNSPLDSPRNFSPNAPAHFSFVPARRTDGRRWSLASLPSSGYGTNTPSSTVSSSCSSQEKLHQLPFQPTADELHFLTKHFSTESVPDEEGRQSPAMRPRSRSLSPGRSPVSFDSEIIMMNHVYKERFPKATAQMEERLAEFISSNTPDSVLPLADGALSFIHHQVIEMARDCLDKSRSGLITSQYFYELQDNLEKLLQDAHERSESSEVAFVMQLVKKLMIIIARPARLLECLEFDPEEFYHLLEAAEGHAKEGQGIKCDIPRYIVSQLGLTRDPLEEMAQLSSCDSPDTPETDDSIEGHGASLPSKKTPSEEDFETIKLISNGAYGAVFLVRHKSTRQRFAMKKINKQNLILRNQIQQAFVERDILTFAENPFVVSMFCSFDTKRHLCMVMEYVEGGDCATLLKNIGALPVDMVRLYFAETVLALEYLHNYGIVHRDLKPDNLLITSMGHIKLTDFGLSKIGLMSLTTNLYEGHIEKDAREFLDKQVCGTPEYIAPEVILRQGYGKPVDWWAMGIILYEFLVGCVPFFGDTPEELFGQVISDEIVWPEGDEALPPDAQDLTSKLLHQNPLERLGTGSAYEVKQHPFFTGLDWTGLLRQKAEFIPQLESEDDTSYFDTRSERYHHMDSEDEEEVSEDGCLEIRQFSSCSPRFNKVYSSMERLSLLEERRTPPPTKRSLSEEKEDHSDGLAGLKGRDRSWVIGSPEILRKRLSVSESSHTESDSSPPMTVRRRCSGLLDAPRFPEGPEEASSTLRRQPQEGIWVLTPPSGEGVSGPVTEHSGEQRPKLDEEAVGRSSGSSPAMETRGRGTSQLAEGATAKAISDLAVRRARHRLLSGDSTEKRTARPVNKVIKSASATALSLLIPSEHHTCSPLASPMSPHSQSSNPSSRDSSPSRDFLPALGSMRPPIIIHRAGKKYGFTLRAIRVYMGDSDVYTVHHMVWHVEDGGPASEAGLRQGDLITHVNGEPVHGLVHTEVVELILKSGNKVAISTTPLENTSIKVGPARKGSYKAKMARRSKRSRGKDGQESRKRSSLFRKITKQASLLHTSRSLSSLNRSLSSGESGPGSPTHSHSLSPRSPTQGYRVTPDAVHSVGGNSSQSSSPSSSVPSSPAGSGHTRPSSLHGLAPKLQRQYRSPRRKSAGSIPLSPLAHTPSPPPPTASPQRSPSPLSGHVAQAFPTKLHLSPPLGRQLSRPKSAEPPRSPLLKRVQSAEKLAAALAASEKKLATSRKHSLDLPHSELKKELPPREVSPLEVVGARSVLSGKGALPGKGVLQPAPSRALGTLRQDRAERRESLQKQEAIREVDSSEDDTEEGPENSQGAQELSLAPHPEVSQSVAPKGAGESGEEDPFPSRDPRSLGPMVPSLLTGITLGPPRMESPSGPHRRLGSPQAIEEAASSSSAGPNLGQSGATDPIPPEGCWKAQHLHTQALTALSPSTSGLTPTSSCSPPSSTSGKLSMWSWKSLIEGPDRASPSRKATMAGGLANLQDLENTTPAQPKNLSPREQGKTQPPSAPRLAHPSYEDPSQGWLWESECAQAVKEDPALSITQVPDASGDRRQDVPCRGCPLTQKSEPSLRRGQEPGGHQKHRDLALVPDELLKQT
Cyclin-dependent kinase 13 (Homo sapiens), sequence (Q14004 whole entry, looked up): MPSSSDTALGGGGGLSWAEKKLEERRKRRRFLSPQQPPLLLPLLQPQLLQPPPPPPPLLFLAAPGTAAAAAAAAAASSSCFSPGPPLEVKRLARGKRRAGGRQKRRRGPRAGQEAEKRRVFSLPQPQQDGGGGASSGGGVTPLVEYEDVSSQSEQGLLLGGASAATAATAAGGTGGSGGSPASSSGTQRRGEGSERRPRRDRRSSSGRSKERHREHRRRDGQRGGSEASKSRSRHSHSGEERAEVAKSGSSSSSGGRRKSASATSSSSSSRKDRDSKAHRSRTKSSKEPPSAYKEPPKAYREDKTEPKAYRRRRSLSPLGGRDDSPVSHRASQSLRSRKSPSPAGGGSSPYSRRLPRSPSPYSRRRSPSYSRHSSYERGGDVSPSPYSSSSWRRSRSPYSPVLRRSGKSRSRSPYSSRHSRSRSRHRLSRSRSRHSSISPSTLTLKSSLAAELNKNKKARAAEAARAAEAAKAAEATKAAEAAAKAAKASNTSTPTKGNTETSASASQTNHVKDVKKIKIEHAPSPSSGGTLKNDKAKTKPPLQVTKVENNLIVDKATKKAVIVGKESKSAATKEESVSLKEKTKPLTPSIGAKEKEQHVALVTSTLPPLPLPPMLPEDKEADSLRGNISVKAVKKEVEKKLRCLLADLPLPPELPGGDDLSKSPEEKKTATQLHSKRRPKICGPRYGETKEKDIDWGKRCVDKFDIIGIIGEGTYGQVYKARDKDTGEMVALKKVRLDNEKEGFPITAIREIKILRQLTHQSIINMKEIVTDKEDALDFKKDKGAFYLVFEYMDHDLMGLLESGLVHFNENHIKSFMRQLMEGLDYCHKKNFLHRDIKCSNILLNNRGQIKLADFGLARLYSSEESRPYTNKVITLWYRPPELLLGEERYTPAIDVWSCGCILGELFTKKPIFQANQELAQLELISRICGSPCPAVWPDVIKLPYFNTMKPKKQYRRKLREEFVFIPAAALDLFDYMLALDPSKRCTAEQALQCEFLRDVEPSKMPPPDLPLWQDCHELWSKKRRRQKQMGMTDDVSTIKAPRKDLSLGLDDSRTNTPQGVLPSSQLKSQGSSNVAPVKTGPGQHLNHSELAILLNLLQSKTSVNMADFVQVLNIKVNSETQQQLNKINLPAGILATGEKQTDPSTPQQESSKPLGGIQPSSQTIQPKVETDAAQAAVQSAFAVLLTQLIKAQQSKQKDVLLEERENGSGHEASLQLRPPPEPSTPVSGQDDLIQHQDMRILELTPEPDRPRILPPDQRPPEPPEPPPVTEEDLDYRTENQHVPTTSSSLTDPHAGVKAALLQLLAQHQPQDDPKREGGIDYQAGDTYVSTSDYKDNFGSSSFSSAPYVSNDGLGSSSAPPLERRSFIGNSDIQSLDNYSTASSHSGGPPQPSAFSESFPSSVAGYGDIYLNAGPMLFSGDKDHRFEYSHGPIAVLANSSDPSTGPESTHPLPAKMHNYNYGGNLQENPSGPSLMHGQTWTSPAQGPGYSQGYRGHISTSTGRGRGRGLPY

As usually defined, the inhibition is the drop in the measured response relative to a control, in per cent. As for `CNc1cc(Oc2cc(C(=O)Nc3cc(N4CCN(C)CC4)cc(C(F)(F)F)c3)ccc2C)ncn1`, the inhibition in [1] was 16.1%; in assay [2], 12.3%; in [3] it was 2.7%; in assay [4], -6.7%; in assay [5], 30.2%.

For the compound `CCN1CCN(Cc2ccc(NC(=O)c3ccc(C)c(/C=C/c4cnc5[nH]ccc5c4OC)c3)cc2C(F)(F)F)CC1`, the inhibition in [6] is 61%; in assay [7] it was 100%; in [8] it was 74%; in assay [9], 68%; in assay [10] it was 18.5%.

With `CCN1CCN(Cc2ccc(NC(=O)c3ccc(C)c(Oc4ccnc5[nH]ccc45)c3)cc2C(F)(F)F)CC1`, in assay [11], the inhibition entry was “inactive”. The inhibition in assay [12] was 6.8%; in assay [13] it was 6.2%; in assay [14], 19.2%; in [15], -1.5%; in assay [16], -7.7%; in assay [17], -7.1%. For the same compound, the inhibition in assay [18] was 16.2%.

Source of the values: ChEMBL document CHEMBL5696442, “Discovery of type II inhibitors of TGFβ-activated kinase 1 (TAK1) and mitogen-activated protein kinase kinase kinase kinase 2 (MAP4K2)” (J Med Chem, 2015).
